This note sets out measurements from ChEMBL document CHEMBL1944526, “Diamine and aminoalcohol derivatives active against Trypanosoma brucei” (Bioorg Med Chem Lett, 2012).

Calls of active or inactive are those of the source. No cut-off for these calls is given here. Some results are limits rather than exact numbers.

Data set [1] deals with Trypanosoma brucei rhodesiense. The data set can be described thus: Antitrypanosomal activity against bloodstream form of Trypanosoma brucei rhodesiense EATRO3 after 72 hrs by alamar blue assay. Type of data set: functional, organism-based. The following applies: EATRO3, 72 h. Summed up:
(§1)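 Bloodstream-form parasites were grown in HMI-9 with 20% heat-inactivated FBS at 37 °C and 5% CO2. They were seeded at 2 × 10^3 cells/ml (T. b. rhodesiense EATRO3) or 2 × 10^4 cells/ml (T. b. gambiense ELIANE) and exposed to a compound dilution series for 72 h. Untreated cells with matching DMSO served as controls. Alamar Blue fluorescence was read at ex 550/em 590 nm, and EC50 was derived from it.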
A general note: Alamar Blue is a resazurin reagent that responds to reducing activity.

A short description of data set [2]: Selectivity index, ratio of CC50 for african green monkey Vero cells to EC50 for Trypanosoma brucei rhodesiense EATRO3. The following applies: read-out: Ratio CC50/EC50. Type of data set: toxicity, cell-based. Summed up:
(§2)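 Vero cells were grown in DMEM with 10% heat-inactivated FBS and seeded at 5 × 10^4 cells/ml. They were exposed to 4–35 (units as printed unclear) compound concentrations for 72 h at 37 °C and 5% CO2. CC50 came from Alamar Blue fluorescence (ex 550/em 590 nm). SI = CC50 (Vero) / EC50 (parasite, 72 h Alamar Blue assay).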

For data set [3], the system named is Trypanosoma brucei gambiense. The data set is described as follows: Antitrypanosomal activity against bloodstream form of Trypanosoma brucei gambiense ELIANE after 72 hrs by alamar blue assay. The data set is classed as functional, organism-based. Summed up: as §1
Data set [4] can be described thus: Selectivity index, ratio of CC50 for african green monkey Vero cells to EC50 for Trypanosoma brucei gambiense ELIANE. The data set is classed as toxicity, cell-based. The settings on record: read-out: Ratio CC50/EC50. The method, boiled down: as §2
Data set [5] relates to Trypanosoma brucei rhodesiense. The data set is described as follows: Antitrypanosomal activity against bloodstream form of Trypanosoma brucei rhodesiense EATRO3 assessed as alteration of flagellar pocket at […] after 24 hrs by microscopic analysis. Type of data set: functional, organism-based. Summed up:
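Live bloodstream-form T. b. rhodesiense EATRO3, cultured in HMI-9 with 20% heat-inactivated FBS at 37 °C and 5% CO2, were treated for 24 h. Flagellar pocket morphology was imaged with Nomarski optics and compared against untreated parasites.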

For the compound `CCCCCCCCCCCCCCC(CO)NC(=O)CCCC(=O)O` (racemic), the EC50 in data set [1] was above 2500 nM.

On to `CCCCCCCCCCCCCCC(CO)NCCCC` (racemic), for which it took 817 nM to reach a half-maximal effect in data set [1] (EC50).

In turn, `CCCCCCCCCCCCCCC(CO)NCC` (racemic) registered an EC50 in data set [1] of 1140 nM. Moreover, in data set [2], the selectivity ratio is 39.1.

`CCCCCCCCCCCCCCC(O)CN1CCN(C)CC1` (racemic): the EC50 in data set [1] worked out at 524 nM; in data set [3], 431 nM. In addition, the values for the selectivity ratio in data set [2] and in data set [4] were 23.7 and 28.8, respectively. Further, the result in data set [5] was Active.

The compound `Cc1ccc(C(=O)Nc2ccc(S(=O)(=O)O)c3cc(S(=O)(=O)O)cc(S(=O)(=O)O)c23)cc1NC(=O)c1cccc(NC(=O)Nc2cccc(C(=O)Nc3cc(C(=O)Nc4ccc(S(=O)(=O)O)c5cc(S(=O)(=O)O)cc(S(=O)(=O)O)c45)ccc3C)c2)c1` [SURAMIN] came in with an EC50 in data set [1] of 185 nM.

Consider `CCCCCCCCCCC(CO)NCC` (racemic), for which, in data set [1], it took 1090 nM to reach a half-maximal effect (EC50).

With `CCCCCCCCCCCCCCC(CN)NC(=O)OC(C)(C)C` (racemic), the EC50 in data set [1] amounted to 961 nM. In addition, the selectivity ratio in data set [2] came to 17.

As for `CCCCCCCCCCCCCCC(CO)N(CC)CC` (racemic), the EC50 in data set [1] is 722 nM.

In data set [1], `CCCCCCCCCCCCCCC(CNCCCCCC)NC(=O)OC(C)(C)C` (racemic) registered an EC50 above 2500 nM.

`CCCCCCCCCCCCCCC(CNC(=O)CCC(=O)O)NC(=O)OC(C)(C)C` (racemic) yielded a concentration giving a half-maximal response (EC50) in data set [1] above 2500 nM.

With `CCCCCCCCCCCCCCC(O)CNC(C)C` (racemic), the EC50 in data set [1] is 436 nM; in data set [3], 329 nM. Also, the selectivity ratio in data set [2] was 27.1; in data set [4] it was 35.8. In data set [5], the result was Active.

`CCCCCCCCCCCCCCC(O)CNCCCCCC` (racemic) had an EC50 in data set [1] above 2500 nM.

Take `CCCCCCCCCCCCCCC(N)CO` (racemic): the half-maximal effective concentration (EC50) in data set [1] is above 2500 nM.

`CCCCCCCCCCCCCCC(O)CN1CCOCC1` (racemic) registered an EC50 in data set [1] above 2500 nM.

In data set [1], `CCCCCCCCCCCCCCC(CNCC)NC(=O)OC(C)(C)C` (racemic) showed an EC50 of 704 nM. Besides, the selectivity ratio in data set [2] stood at 38.8.

Turning to `CCCCCCCCCCCCCCC(COCc1ccccc1)NC(=O)CCC(=O)O` (racemic), in data set [1], the EC50 is above 2500 nM.

Turning to `CCCCCCCCCCCCCCC(O)CN1CCN(CCCC)CC1` (racemic), the response in data set [1] was half-maximal at 1780 nM (EC50).

On to `N=C(N)c1ccc(OCCCCCOc2ccc(C(=N)N)cc2)cc1`, for which the response in data set [1] was half-maximal at 3.7 nM (EC50).

As for `CCCCCCCCCCCCCCC(N)CNCC(=O)O` (racemic), the EC50 in data set [1] was above 2500 nM.

Consider `CCCCCCCCCCCCCCCCC(CO)NCC` (racemic), for which the EC50 in data set [1] is 584 nM; in data set [3], 451 nM. The selectivity ratio was 27.7 in data set [2] and 35.9 in data set [4]. For the same compound, in data set [5], the result was Active.

In turn, `CCCCCCCCCCCCCCC(O)CNC1CCCCC1` (racemic) registered an EC50 in data set [1] of 790 nM.

As to `CCCCCCCCCCCCCCC(O)CN(CC)CC` (racemic), the midpoint of the response in data set [1], the EC50, lay at 2000 nM. Moreover, in data set [2], the selectivity ratio came out at 19.9.

A word on the EC50: it is the concentration giving half of the maximal effect.
